One molecule from ChEMBL document CHEMBL3525987, “Assessment of exposure of metabolites in preclinical species and humans at steady state from the single-dose radiolabeled absorption, distribution, metabolism, and excretion studies: a case study” (Drug Metab Dispos, 2012) can be followed below.

Data set [1] in a line: Half life in human plasma at 100 mg, po administered as single dose by LC-MS/MS analysis. On the set-up: dosed compound name [14C]lixivaptan. The class given is ADME, organism-based. A digest of the protocol:
(§1)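 Single oral 100 mg [14C]drug to healthy male volunteers; plasma at 0.25-144 h. Parent by validated LC-MS/MS, total radioactivity by LSC as ng-equiv/ml; Tmax from observed data; t1/2 = 0.693/kel from log-linear terminal regression.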

Data set [2] in a line: AUC(0 to t) in human plasma at 100 mg, po administered as single dose by LC-MS/MS analysis. The class given is ADME, organism-based. On the set-up: dosed compound name [14C]lixivaptan. The gist of the method: (§2)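 Fasted healthy males took one oral 100 mg (200 µCi) [14C]lixivaptan dose. Plasma was drawn from predose to 144 h. Total radioactivity was measured by LSC and converted to ng-equiv/ml via the dose specific activity; lixivaptan by validated LC-MS/MS. Noncompartmental analysis: Cmax observed; kel by log-linear regression; AUC0-t by linear trapezoid; extrapolation as Cest/kel.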

A short description of data set [3]: Tmax in male Sprague-Dawley rat plasma at 10 mg/kg, po administered as single dose via gavage by LC-MS/MS analysis. The format is ADME, organism-based. On the set-up: dose 10 mg/kg, dosed compound name [14C]lixivaptan, route oral. A digest of the protocol:
(§3)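 Jugular-vein cannulated SD rats (5/gender) given gavage [14C]drug 10 mg/kg in pluronic F68/water; K2EDTA blood 0.25-168 h with donor blood replacement. Parent by validated LC-MS/MS, radioactivity by LSC; Tmax observed; t1/2 = 0.693/kel by terminal log-linear regression.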

A short description of data set [4]: Half life in male Sprague-Dawley rat plasma at 10 mg/kg, po administered as single dose via gavage by LC-MS/MS analysis. The class given is ADME, organism-based. On the set-up: dose 10 mg/kg, dosed compound name [14C]lixivaptan, route oral. The gist of the method: as §3
Data set [5] in a line: AUC(0 to infinity) in male Sprague-Dawley rat plasma at 10 mg/kg, po administered as single dose via gavage by LC-MS/MS analysis. The class given is ADME, organism-based. Further details: time infinity, dose 10 mg/kg, dosed compound name [14C]lixivaptan, route oral. The gist of the method:
(§4)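 Jugular-cannulated Sprague-Dawley rats (5/gender) were fasted 18 h and gavaged once with 10 mg/kg [14C]lixivaptan suspended in water/pluronic F68. K2EDTA blood was taken at 0.25–168 h, with donor blood replaced from 1 h on. Total radioactivity was read by LSC (ng-equiv/ml) and parent by validated LC-MS/MS. Noncompartmental Cmax, log-linear kel and trapezoidal AUC followed.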

A short description of data set [6]: Cmax in female Sprague-Dawley rat plasma at 10 mg/kg, po administered as single dose. The format is ADME, organism-based. On the set-up: dose 10 mg/kg, dosed compound name [14C]lixivaptan, route oral. A digest of the protocol: as §4
Data set [7] can be described thus: Half life in female Sprague-Dawley rat plasma at 10 mg/kg, po administered as single dose via gavage by LC-MS/MS analysis. The format is ADME, organism-based. Further details: dose 10 mg/kg, dosed compound name [14C]lixivaptan, route oral. A digest of the protocol: as §3
A short description of data set [8]: AUC(0 to t) in female Sprague-Dawley rat plasma at 10 mg/kg, po administered as single dose via gavage by LC-MS/MS analysis. The format is ADME, organism-based. Further details: dose 10 mg/kg, dosed compound name [14C]lixivaptan, route oral. A digest of the protocol: as §4
A short description of data set [9]: Half life in male beagle dog plasma at 10 mg/kg, po administered as single dose by LC-MS/MS analysis. The format is ADME, organism-based, Canis lupus familiaris. On the set-up: dose 10 mg/kg, dosed compound name [14C]lixivaptan, route oral. The gist of the method:
(§5)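 Male beagles given 10 mg/kg [14C]drug oral suspension; jugular K2EDTA blood at 0.25-168 h. Parent by validated LC-MS/MS, total radioactivity by LSC; Tmax observed; t1/2 = 0.693/kel from terminal log-linear regression.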

A short description of data set [10]: AUC(0 to t) in male beagle dog plasma at 10 mg/kg, po administered as single dose by LC-MS/MS analysis. Further details: dose 10 mg/kg, dosed compound name [14C]lixivaptan, route oral. The format is ADME, organism-based, Canis lupus familiaris. A digest of the protocol: (§6)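 Four male beagles were fasted 18 h and gavaged once with 10 mg/kg (2 ml/kg) [14C]lixivaptan as a 5.0 mg/ml water/pluronic F68 suspension. Jugular K2EDTA blood was sampled from 0.25 to 168 h. Plasma total radioactivity was counted by LSC as ng-equiv/ml and lixivaptan by validated LC-MS/MS. Noncompartmental Cmax, t1/2 and trapezoidal AUC were derived.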

A short description of data set [11]: AUC(0 to infinity) in male beagle dog plasma at 10 mg/kg, po administered as single dose by LC-MS/MS analysis. The format is ADME, organism-based, Canis lupus familiaris. On the set-up: time infinity, dose 10 mg/kg, dosed compound name [14C]lixivaptan, route oral. The gist of the method: as §6
Data set [12] can be described thus: Cmax in human plasma at 100 mg, po administered as single dose by LC-MS/MS analysis. The format is ADME, organism-based. Further details: dose 100 mg, route oral, dosed compound name [14C]lixivaptan. The gist of the method:
as §2

In data set [13] the test system is Homo sapiens. Description: Drug concentration at steady state in human at 100 mg, po qd for 7 days by LC/MS/MS analysis. The class given is ADME, organism-based. Further details: dosed compound name Lixivaptan. Conditions: in vivo, 168 h. The gist of the method: (§7)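 Phase 1 human study with lixivaptan 100 mg orally once daily and blood taken on the final day. Parent and two abundant metabolites were quantified in plasma with a validated LC-MS/MS assay.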

A short description of data set [14]: AUC at steady state in human at 100 mg, po qd for 7 days by LC/MS/MS analysis. The format is ADME, organism-based. Further details: dosed compound name Lixivaptan. Particulars: plasma. The gist of the method: as §7
A short description of data set [15]: Tmax in human plasma at 100 mg, po administered as single dose by LC-MS/MS analysis. The class given is ADME, organism-based. On the set-up: dosed compound name [14C]lixivaptan. A digest of the protocol:
as §1

Data set [16] is described as follows: AUC(0 to infinity) in human plasma at 100 mg, po administered as single dose by LC-MS/MS analysis. The class given is ADME, organism-based. Further details: dose 100 mg, route oral, time infinity, dosed compound name [14C]lixivaptan. A digest of the protocol: as §2
Data set [17] can be described thus: Cmax in male Sprague-Dawley rat plasma at 10 mg/kg, po administered as single dose via gavage by LC-MS/MS analysis. The format is ADME, organism-based. On the set-up: dose 10 mg/kg, dosed compound name [14C]lixivaptan, route oral. The gist of the method: as §4
Data set [18] can be described thus: AUC(0 to t) in male Sprague-Dawley rat plasma at 10 mg/kg, po administered as single dose via gavage by LC-MS/MS analysis. The format is ADME, organism-based. Further details: dose 10 mg/kg, dosed compound name [14C]lixivaptan, route oral. The gist of the method: as §4
Data set [19] in a line: Tmax in female Sprague-Dawley rat plasma at 10 mg/kg, po administered as single dose via gavage by LC-MS/MS analysis. The class given is ADME, organism-based. On the set-up: dose 10 mg/kg, dosed compound name [14C]lixivaptan, route oral. A digest of the protocol:
as §3

Data set [20] in a line: AUC(0 to infinity) in female Sprague-Dawley rat plasma at 10 mg/kg, po administered as single dose via gavage by LC-MS/MS analysis. On the set-up: time infinity, dose 10 mg/kg, dosed compound name [14C]lixivaptan, route oral. The format is ADME, organism-based. The gist of the method:
as §4

The nature of data set [21]: Tmax in male beagle dog plasma at 10 mg/kg, po administered as single dose by LC-MS/MS analysis. On the set-up: dose 10 mg/kg, dosed compound name [14C]lixivaptan, route oral. The class given is ADME, organism-based, Canis lupus familiaris. A digest of the protocol: as §5
The nature of data set [22]: Cmax in male beagle dog plasma at 10 mg/kg, po administered as single dose by LC-MS/MS analysis. Further details: dose 10 mg/kg, dosed compound name [14C]lixivaptan, route oral. The format is ADME, organism-based, Canis lupus familiaris. The gist of the method:
as §6

As usually defined, the half-life is the time needed for the level to fall by half in the phase considered. Lower therefore signals fast loss. In general, AUC(0-t) refers to the area under the concentration-time curve up to a stated or last time point. High values mean more exposure, low ones less exposure. For orientation: Tmax means the time at which the peak concentration occurs. Broadly, the AUC(0-inf) is the area under the concentration-time curve extrapolated to infinity. Low values mean low exposure, high ones high exposure. Usually Cmax stands for the maximum level reached in the sampled fluid or tissue. The term AUC denotes concentration integrated over time. A higher AUC goes with high exposure. On to `Cc1ccc(F)cc1C(=O)Nc1ccc(C(=O)N2Cc3cccn3Cc3ccccc32)c(Cl)c1` [LIXIVAPTAN], for which the half-life is 9.77 h in [1], 1.3 h in data set [4], 4.2 h in [7] and 8.8 h in [9]. For the same molecule, the AUC(0-t) amounted to 1.54 µg·h/mL in [2], 1.53 µg·h/mL in data set [8], 4.7 µg·h/mL in data set [10] and 0.14 µg·h/mL in [18]. For the same molecule, the time of peak concentration (Tmax) in data set [3] came out at 0.8 h; in data set [15], 0.7 h; in data set [19], 0.8 h; in data set [21], 0.8 h. Further, the area under the curve AUC(0-inf) is 0.219 µg·h/mL in [5], 4.87 µg·h/mL in [11], 1.57 µg·h/mL in data set [16] and 1.89 µg·h/mL in data set [20]. Moreover, the Cmax in data set [6] turned out to be 0.338 µg/mL; in [12] it was 0.437 µg/mL; in [17], 0.091 µg/mL; in data set [22], 0.759 µg/mL. This molecule also gave a Css in data set [13] of 0.514 µg/mL. Further, the AUC at 168 h in data set [14] came to 2.96 µg·h/mL.
